In ChEMBL document CHEMBL3351834, “Jalapinoside, a macrocyclic bisdesmoside from the resin glycosides of Ipomea purga, as a modulator of multidrug resistance in human cancer cells” (J Nat Prod, 2015):
≈ marks a conversion by molar mass, not a printed value.

Columns and labels:
MCF7 [1] = assay: Cytotoxicity against human MCF7 cells assessed as growth inhibition after 72 hrs by SRB assay in presence of vinblastine; assay type: functional, cell-based; settings: MCF7, 72 h
Procedure, shortened: (§1)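 SRB assay. Log-phase cells, RPMI 1640 + 10% FBS, treated in triplicate with test samples at 0.2−25 μg/mL, 72 h at 37 °C, 5% CO2, static conditions. IC50 (50% inhibition of control growth) read from a semilog plot of concentration (μg/mL) against % growth inhibition. Resistant subline kept in 0.192 μg/mL vinblastine; a vinblastine-free stock also maintained.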

MCF7 [2] = assay: Cytotoxicity against vinblastin-sensitive human MCF7 cells assessed as growth inhibition after 72 hrs by SRB assay; assay type: functional, cell-based; settings: MCF7, 72 h; procedure, shortened: as §1
MCF7 [3] = assay: Reversal of multidrug-resistance in human MCF7 cells in presence of vinblastine assessed as reduction in vinblastine IC50 at 25 ug/ml relative to IC50 vinblastine alone; assay type: functional
Procedure, shortened: (§2)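 Modulation by SRB assay. MCF-7 or MCF-7/Vin cells exposed 72 h to vinblastine (0.000 64−10 μg/mL) with or without glycolipid at 25 or 5 μg/mL (water−DMSO 9:1). Vinblastine IC50 taken from a semilog growth-inhibition plot. Reserpine 5 μg/mL as reference modulator. Reversal fold = IC50 of vinblastine alone ÷ IC50 with test compound.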

MCF7 [4] = assay: Reversal of multidrug-resistance in vinblastin-sensitive human MCF7 cells assessed as reduction in vinblastine IC50 at 25 ug/ml relative to IC50 vinblastine alone; assay type: functional; procedure, shortened: as §2
MCF7 [5] = assay: Reversal of multidrug-resistance in human MCF7 cells assessed as reduction in vinblastine IC50 at 25 ug/ml relative to IC50 vinblastine alone; assay type: functional; procedure, shortened: as §2
MCF7 [6] = assay: Cytotoxicity against human MCF7 cells assessed as growth inhibition after 72 hrs by SRB assay; assay type: functional, cell-based; settings: MCF7, 72 h; procedure, shortened: as §1

Structure (SMILES) | IC50 (MCF7 [1]) | IC50 (MCF7 [2]) | fold change (FC) (MCF7 [3]) | fold change (FC) (MCF7 [4]) | fold change (FC) (MCF7 [5]) | IC50 (MCF7 [6])
CCCCCCCCCCCC(=O)O[C@H]1[C@@H](O)[C@@H](C)O[C@@H](O[C@@H]2[C@@H](O[C@@H]3O[C@H](CO)[C@@H](O)[C@H](O)[C@H]3O[C@@H]3O[C@H](C)[C@@H](O)[C@H](OC(=O)[C@@H](C)CC)[C@H]3O)[C@@H](OC(=O)[C@@H](C)CC)[C@H](O[C@H]3[C@@H]4O[C@H]5[C@H](O[C@H](CCC)CCCCCCC[C@H](O[C@@H]6O[C@H](C)[C@@H](O)[C@H](O)[C@H]6O)CC(=O)O[C@H]3[C@H](O)[C@@H](COC(C)=O)O4)O[C@H](C)[C@@H](O)[C@@H]5O)O[C@H]2C)[C@@H]1O | < 0.00064 µg/mL | < 0.00064 µg/mL | >1906.3 | 73.4 | >1593 | < 0.00064 µg/mL
COC(=O)[C@H]1[C@H]2C[C@@H]3c4[nH]c5cc(OC)ccc5c4CCN3C[C@H]2C[C@@H](OC(=O)c2cc(OC)c(OC)c(OC)c2)[C@@H]1OC [RESERPINE] | 0.31 µg/mL | 0.003 µg/mL (≈ 0.00493 µM) |  |  |  | 0.037 µg/mL (≈ 0.0608 µM)
CC[C@]1(O)C[C@@H]2CN(CCc3c([nH]c4ccccc34)[C@@](C(=O)OC)(c3cc4c(cc3OC)N(C)[C@H]3[C@@](O)(C(=O)OC)[C@H](OC(C)=O)[C@]5(CC)C=CCN6CC[C@]43[C@@H]65)C2)C1 [VINBLASTINE] | 1.22 µg/mL |  |  |  |  | 1.02 µg/mL (≈ 1.26 µM)
